# CAL PDZ FP-1: CAL PDZ peptide-binding inhibitors, primary screen, biochemical, fluorescence polarization, Cer-tagged CAL PDZ, HTS; AID 504414, 2011; purified CAL PDZ, TMR-peptide fluorescence polarization, 1 h; inhibition, % at 20 µM; hit rate 0.02% among 330,000; Golgi-associated PDZ and coiled-coil motif-containing protein (Homo sapiens), Q9HD26;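 active = highest replicate inhibition of at least 40%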;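 note: plate controls were DMSO neutral control wells for no effect and unlabeled competitor peptide control wells for full effect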
#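 Test system: tagged CAL PDZ domain / Buffer or medium: sodium phosphate/NaCl buffer pH 7.4 with TCEP, IgG, Thesit / Reagent: TMR-labelled reporter peptide T*-PRC34 bound in PDZ groove / Compound dosing: single point, 20 µM / Schedule: 1 h incubation at room temperature before polarization reading / Technique: fluorescence polarization (mP) / Benchmarks: unlabelled peptide, DMSO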
# dFosB activator: activators of delta FosB homodimer, primary screen, biochemical, fluorescence polarization, TAMRA-CDK5 oligo, single point; activation, % at 25 µM; purified delta FosB; percent of positive-control signal above neutral wells; AID 493131, 2011; hit rate 0.99% among 340,000;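 active = mean activation above about 17%, with every replicate also reaching it, limit read from the data, passing the limit was not always enough; inconclusive = only one of the two conditions met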
# PKA-R1A activ: activators of PKA-R1A holoenzyme, primary screen, biochemical, fluorescence polarization, Cy5-IP20, bovine R1A, mouse PKAc | PKA-R1A dissociation; scaled: DMSO 0%, 113 µM cGMP 100% | activation, % at 11.4 µM | hit rate 0.083% among 340,000 | AID 504707, 2011;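 active = percent activation above the mean of all tested compounds plus 3 SD, cut at about 19% in these data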;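 note: higher means more PKAc released from R1A so a rise in polarization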
# CAL PDZ FP-2: untagged CAL PDZ binding inhibitors, primary screen, biochemical, fluorescence polarization, HTS | inhibition, % at 24.9 µM | AID 602252, 2012 | Golgi-associated PDZ and coiled-coil motif-containing protein (Homo sapiens), Q9HD26 | purified CAL PDZ, TMR-peptide fluorescence polarization, 1 h | hit rate 0.92% among 300,000;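 active = mean inhibition of at least 30% with at least half of replicates also reaching 30%; inconclusive = no clear call, values can overlap the other calls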;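 note: 0% = DMSO neutral control and 100% = excess unlabeled competitor peptide PRC23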
# NTR1 agonist: agonists of human NTR1, primary screen, imaging, U2OS cells, beta-arrestin-GFP, high content | activation, % at 20 µM | NTR1-U2OS beta-arrestin-GFP spot imaging, agonist mode | hit rate 0.17% among 330,000 | AID 493036, 2011;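 active = activation at or above 40% of the spot to cytoplasm intensity ratio, with at least 20 cells analyzed; inconclusive = wells under 20 cells, flagged as cytotoxic or low count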;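 note: 0% = DMSO without peptide and 100% = 100 nM NTR1 peptide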
# PKA-R2B activ: activators of PKA-R2B holoenzyme, primary screen, biochemical, fluorescence polarization, Cy5-IP20, human. AID 504700, 2011. PKA-R2B holoenzyme dissociation; R2B truncated from residue 108, S112A mutant; 0% DMSO only, 100% 113 µM cGMP. hit rate 0.079% among 340,000. activation, % at 11.4 µM. cAMP-dependent protein kinase catalytic subunit beta (Homo sapiens) + cAMP-dependent …;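 active = activation above a cutoff set at the mean over all compounds plus 3 SD, cut at about 18% in these data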;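 note: higher means more holoenzyme dissociation and a rise in polarization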
# Target sequence (P31323 whole entry, looked up, other chains not shown, the tested form may be a part): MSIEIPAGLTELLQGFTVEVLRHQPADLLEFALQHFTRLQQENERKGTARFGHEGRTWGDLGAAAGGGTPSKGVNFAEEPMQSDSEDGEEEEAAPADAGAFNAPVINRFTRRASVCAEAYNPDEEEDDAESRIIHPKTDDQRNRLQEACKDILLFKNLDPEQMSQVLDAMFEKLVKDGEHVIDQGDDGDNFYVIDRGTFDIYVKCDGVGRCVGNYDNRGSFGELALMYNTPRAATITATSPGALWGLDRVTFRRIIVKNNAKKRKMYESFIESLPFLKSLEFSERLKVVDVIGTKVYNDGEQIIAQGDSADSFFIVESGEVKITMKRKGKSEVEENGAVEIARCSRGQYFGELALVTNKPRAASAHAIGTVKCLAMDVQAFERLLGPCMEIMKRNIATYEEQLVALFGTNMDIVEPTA
# * hit, by the source's call; ? = inconclusive; / = no result shown; + = active, no number. In the library only some 2% were active in any assay of this set; here they are far more common.
SMILES,CAL PDZ FP-1,dFosB activator,PKA-R1A activ,CAL PDZ FP-2,NTR1 agonist,PKA-R2B activ
Cc1ccc(Nc2c(-c3ccccn3)nc3cc(C)ccn23)cc1,0,21*,8,-9,12,-6
Cc1ccc(NC(=O)CN(C)C(=O)CSc2ccccc2F)cc1,0,-9,-5,0,1,-7
COc1ccc(C2=NOC(Cn3nc(C(=O)NCc4cccc(C(F)(F)F)c4)cc3-c3ccccc3)C2)cc1 (centres undefined),0,2,-8,5,-3,5
Cc1cc(NC(=O)CN2C(=O)/C(=C/c3cccc(Br)c3)SC2=S)no1,0,19*,4,-3,4,-4
Cc1ccc(S(=O)(=O)N(C)CC(=O)NNC(=O)CCS(=O)(=O)c2ccccc2)cc1,1,-13,-8,-4,-1,-1
COc1ccc2c(CC(=O)OCC(=O)Nc3cccc(S(N)(=O)=O)c3)coc2c1,-1,-6,-2,50*,0,-5
CCC(/C=C1\Oc2ccc(OC)cc2N1C)=C\c1sc2ccccc2[n+]1CCCS(=O)(=O)[O-],-12,26*,-3,-8,/,-9
Cc1cc(C)cc(NC(=O)C2CCN(C(=O)[C@@H]3Cc4ccccc4CN3)CC2)c1,-1,-9,6,42*,2,-1
COc1ccc(OC)c(-n2c(-c3ccccc3)n[nH]c2=S)c1,1,1,9,37*,-1,-3
CC(=O)c1ccc(N2CCN(CN3C(=O)CC4(CCCC4)C3=O)CC2)c(F)c1,0,3,7,-4,0,-5
Cc1c(NC(=O)CSc2ccccc2F)c(=O)n(-c2ccccc2)n1C,-1,7,-7,-2,-1,4
CC(C)=C(NC(=O)c1ccccc1)C(=O)NCCc1nc2ccccc2[nH]1,0,-5,8,38*,0,-7
CC(=O)c1ccc(S(=O)(=O)Nc2c(C)nn(C)c2C)cc1,-2,-3,-19,-1,0,-9
O=C(COc1ccc2c(c1)OCO2)Nc1nccs1,0,5,-3,53*,0,4
O=C(CN1C(=O)NC2(CCc3ccccc32)C1=O)Nc1ccccc1Cl (centres undefined),-1,-5,0,-1,0,2
O=C(CN1C(=O)NC2(CCc3ccccc32)C1=O)Nc1cccc(Cl)c1 (centres undefined),-1,-2,-6,-3,-1,-9
CCn1c(SCC(=O)Nc2cccc(OC)c2)nc2ccccc2c1=O,-2,-6,-4,0,1,-3
Cc1ccccc1NC1=NC(=S)N(c2ccccc2)C12CCOC(C)(C)C2 (centres undefined),17,-9,-5,42*,2,-6
CC(C)OCCCNC(=O)COc1ccc2oc3c(c2c1)CCCC3,0,-22,9,-4,0,-4
COCC(=O)N1CCC(Oc2ccc(C(=O)NCCCn3cccn3)cc2)CC1,0,-4,6,58*,-2,-2
O=C(Nc1cccc(F)c1)N1CCN(C/C=C/c2ccccc2)CC1,-1,-6,7,39*,-3,4
COC(=O)C1=CN(Cc2ccc(OC)c(OC)c2)C=C(C(=O)OC)C1c1cccc(F)c1,-15,-5,1,58*,0,-2
COc1ccc(OC)c(NC(=O)CN2C(=O)NC3(CCOc4ccccc43)C2=O)c1 (centres undefined),/,-1,-7,38*,-1,-10
N=c1c2c(ncn1CCCO)Oc1c(ccc3ccccc13)C2c1ccccc1 (centres undefined),-1,-13,-10,-3,1,-11
Cc1cccc(NC(=O)C2CCN(S(C)(=O)=O)CC2)c1C,-4,1,4,55*,1,0
SMILES,CAL PDZ FP-1,dFosB activator,PKA-R1A activ,CAL PDZ FP-2,NTR1 agonist,PKA-R2B activ
COc1ccccc1Nc1nc(NCCO)c2ccccc2n1,/,/,/,/,0,/
CCc1nnc(NC(=O)c2ccc(-c3cc(C(F)(F)F)ccc3Cl)o2)s1,-1,-7,6,/,0,4
O=C(O)C1C2CCC(C2)C1C(=O)NCc1ccco1 (centres undefined),/,-10,2,-2,-2,10
O=C(CSc1nnc(C2CC2)n1Cc1ccccc1)N1CCN(S(=O)(=O)c2ccccc2)CC1,1,-3,4,42*,0,-4
Cc1ccccc1C(=O)NC(CC(C)C)C(=O)N1CCN(c2ccccc2)CC1 (centres undefined),-1,-8,9,35*,-1,-6
CCN(CC)CCOc1ccc(C=NNc2nc3c([nH]2)c(=O)n(C)c(=O)n3C)cc1,0,-12,-8,-5,/,2
N#CCCN(Cc1cccnc1)C(=S)NC(=O)c1ccccc1,-1,3,-11,89*,-1,-10
O=C(O)c1cc(O)c2c(c1)[C@@H]([C@H]1c3cc(C(=O)O)cc(O)c3C(=O)c3c(O[C@@H]4O[C@H](CO)[C@@H](O)[C@H](O)[C@H]4O)cccc31)c1cccc(OC3O[C@H](CO)[C@@H](O)[C@H](O)[C@H]3O)c1C2=O (some centres undefined),13,-8,6,37*,-1,18
O=C(CCCN1C(=O)/C(=C/c2cccc(Br)c2)SC1=S)Nc1cccnc1,-1,22*,/,1,5,/
Cc1cccc(NC(=O)CS(=O)(=O)c2c[nH]c3ccccc23)c1C,-2,-15,-5,55*,-1,-3
Cc1cccc(NC(=O)Cn2cnc3c(oc4ccccc43)c2=O)c1C,62*,7,-13,-6,-2,2
CCC(=O)Nc1ccc(C(=O)NNC(=O)c2cccc(C)c2)cc1,0,-7,0,-3,0,-8
Cc1nc2cc(N3CCOCC3)c(NC(=O)C3CC3)cc2c(=O)n1Cc1ccccc1,-2,-3,-4,1,-2,-15
O=C1CN(C(=S)NC(=O)c2ccc(-c3ccccc3)cc2)CCN1,-1,4,-2,43*,0,-3
Nc1cc(C(=O)c2ccccc2)ccc1[N+](=O)[O-],-2,-3,9,37*,0,0
O=C(NNS(=O)(=O)c1ccc(F)cc1)c1ccccc1F,-5,3,2,41*,0,-1
Fc1ccc(C(CCNCc2cccs2)c2ccco2)cc1 (centres undefined),0,-4,-6,56*,-1,-3
CCc1cccc(NC(=O)c2cccc3c2C(=O)N(CC2CCCO2)C3)c1 (centres undefined),-1,-29,3,/,12,-2
O=C(CSc1nncc(=O)[nH]1)NC1CCCCC1,-1,-2,-8,-1,1,8
COc1ccc(CNCc2cccc3ccccc23)cc1,0,-4,9,-3,1,-8
CNC(=O)c1ccc(OC2CSC2)cc1,2,0,-9,2,0,5

# From PubChem
